ChEMBL document CHEMBL3826914, “Selective photodepletion of malignant T cells in extracorporeal photopheresis with selenorhodamine photosensitizers” (Bioorg Med Chem, 2016)
The source made the active and inactive calls. The rule behind the calls is not given here.

Key:
[1] = Drug extrusion in human CD3 positive cells assessed as change in mean fluorescence intensity at 5 x 10^-8 M preincubated for 20 mins followed by growth in photosensitizer-free media for 30 mins by flow cytometric analysis relative to control; assay type: cell-based; settings: 0.5 h, 0.05 µM
[2] = Drug extrusion in human CD4 positive cells assessed as change in mean fluorescence intensity at 5 x 10^-8 M preincubated for 20 mins followed by growth in photosensitizer-free media for 30 mins by flow cytometric analysis relative to control; assay type: cell-based; settings: 0.5 h, 0.05 µM
[3] = Drug extrusion in human CD8 positive cells assessed as change in mean fluorescence intensity at 5 x 10^-8 M preincubated for 20 mins followed by growth in photosensitizer-free media for 30 mins by flow cytometric analysis relative to control; assay type: cell-based; settings: 0.5 h, 0.05 µM
[4] = Drug extrusion in SEB-stimulated human CD25 positive cells assessed as change in mean fluorescence intensity at 5 x 10^-8 M preincubated for 20 mins followed by growth in photosensitizer-free media for 30 mins by flow cytometric analysis relative to control; settings: 0.5 h, 0.05 µM
[5] = Drug extrusion in SEB-stimulated human CD25 negative cells assessed as change in mean fluorescence intensity at 5 x 10^-8 M preincubated for 20 mins followed by growth in photosensitizer-free media for 30 mins by flow cytometric analysis relative to control; settings: 0.5 h, 0.05 µM
[6] = Drug uptake in SEB-stimulated human CD25 positive cells assessed as mean fluorescence intensity at 5 x 10^-8 M preincubated for 20 mins followed by growth in photosensitizer-free media for 30 mins by flow cytometric analysis relative to control; settings: 0.5 h, 0.05 µM
[7] = Drug uptake in SEB-stimulated human CD25 negative cells assessed as mean fluorescence intensity at 5 x 10^-8 M preincubated for 20 mins followed by growth in photosensitizer-free media for 30 mins by flow cytometric analysis relative to control; settings: 0.5 h, 0.05 µM
[8] = system: HuT78; assay: (§1) Phototoxicity in GFP expressing human HUT78 cells co-cultured with human PBMC cells assessed as cell survival at 7.5 x 10^-8 M preincubated 20 mins in photosensitizer media followed by growth in photosensitizer-free media for 30 mins measured 18 hrs after exposure to 5 J/cm2 irradiation by FACS analysis; assay type: functional; settings: HuT78, light or radiation study, read-out: Survival
Procedure, shortened: (§2)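 Non-stimulated PBMCs from healthy donors (Ficoll-separated) were mixed 5:1 with GFP-transfected, sorted (>98%) HUT-78 cells. Cells took up 7.5×10^-8 M photosensitizer for 20 min, then spent 30 min in dye-free medium. They were exposed to 5 J cm^-2 light (600 nm LED) with rotation at 180 rpm. Survival was gated by FACS (GFP, CD3, CD4, CD8) 18 h later versus non-irradiated controls. Triplicate; mean ± SEM.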

[9] = as §1, with “Phototoxicity human CD3 positive cells co-cultured with” for “Phototoxicity in”, “HUT78” for “HUT78 cells co-cultured with human PBMC”; assay type: cell-based; settings: read-out: Survival; procedure, shortened: as §2
[10] = system: HuT78; assay: Drug uptake in GFP expressing human HUT78 cells co-cultured with non-stimulated human PBMC cells assessed as change in mean fluorescence intensity at 7.5 x 10^-8 M after 20 mins followed by growth in photosensitizer-free media for 30 mins by flow cytometric analysis relative to control; assay type: cell-based; settings: hut78, 0.5 h, 0.075 µM
[11] = Drug extrusion in SEB-stimulated human CD25 positive cells assessed as mean fluorescence intensity at 5 x 10^-8 M preincubated for 20 mins followed by growth in photosensitizer-free media for 30 mins by flow cytometric analysis relative to control; settings: 0.5 h, 0.05 µM
[12] = Drug extrusion in SEB-stimulated human CD25 negative cells assessed as mean fluorescence intensity at 5 x 10^-8 M preincubated for 20 mins followed by growth in photosensitizer-free media for 30 mins by flow cytometric analysis relative to control; settings: 0.5 h, 0.05 µM
[13] = N-octanol/water partition coefficient, logP of the compound at 23 degC after 1 hr by HPLC based shake flask method; assay type: physicochemical
Procedure, shortened: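 Shake-flask method using 1-octanol: 3–5 min of mixing, then 1 h settling. Equilibration and measurement were at 23 °C, in triplicate.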

[14] = system: ABCB1; assay: Permeability from apical to basolateral side in dog MDCK2-MDR1 cells expressing ABCB1 at 5 uM after 30 mins in presence of compound 15 by LC-MS/MS analysis; assay type: ADME, cell-based, Canis lupus familiaris, MDCK-II; settings: MDCK-MDR1, with compound 15 (concentration not stated), read-out: permeability
Procedure, shortened: (§3)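 MDR1-transfected MDCKII cells (passage 16–42) were seeded at 50,000 cells cm^-2 on Transwell filters and used on day 6. Monolayers were rinsed in DPBS with 10^-2 M HEPES, pH 7.4, at 37 °C. They were preincubated 30 min in 4.3 mg/mL BSA/DPBSH with or without 5×10^-6 M P-gp inhibitor. 5 μM dye was added apically or basolaterally and samples taken after 1 h at 37 °C with nutation. Quantitation was by LC-MS/MS; P_passive is the mean of P_AB and P_BA under full inhibition. Mean ± SD.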

[15] = system: ABCB1; assay: Permeability from apical to basolateral side in dog MDCK2-MDR1 cells expressing ABCB1 at 5 uM after 30 mins in absence of compound 15 by LC-MS/MS analysis; assay type: ADME, cell-based, Canis lupus familiaris, MDCK-II; settings: MDCK-MDR1, read-out: permeability; procedure, shortened: as §3
[16] = system: ABCB1; assay: Permeability from basolateral to apical side in dog MDCK2-MDR1 cells expressing ABCB1 at 5 uM after 30 mins in presence of compound 15 by LC-MS/MS analysis; assay type: ADME, cell-based, Canis lupus familiaris, MDCK-II; settings: MDCK-MDR1, with compound 15 (concentration not stated), read-out: permeability; procedure, shortened: as §3
[17] = system: ABCB1; assay: Permeability from basolateral to apical side in dog MDCK2-MDR1 cells expressing ABCB1 at 5 uM after 30 mins in absence of compound 15 by LC-MS/MS analysis; assay type: ADME, cell-based, Canis lupus familiaris, MDCK-II; settings: MDCK-MDR1, read-out: permeability; procedure, shortened: as §3
[18] = system: ABCB1; assay: Passive permeability in dog MDCK2-MDR1 cells expressing ABCB1 at 5 uM after 30 mins in presence of compound 15 by LC-MS/MS analysis; assay type: ADME, cell-based, Canis lupus familiaris, MDCK-II; settings: MDCK-MDR1, with compound 15 (concentration not stated), read-out: permeability; procedure, shortened: as §3
[19] = system: HuT78; settings: human, hut78, 0.5 h, 0.075 µM
[20] = system: HuT78; settings: human, hut78, 0.5 h, 0.075 µM; remark: listed apart in the source
[21] = Drug uptake in human HUT78 cell mitochondria by MTG-based bright field microscopic analysis; assay type: ADME
Procedure, shortened: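 HUT-78 cells (5×10^5 in 0.5 mL medium) were incubated 15 min with 2×10^-7 M dye together with 5×10^-7 M MitoTracker Green. They were centrifuged and analysed by ImageStream imaging flow cytometry, with MTG excited at 488 nm (480–560 nm channel) and dye excited at 561 nm (642–745 nm channel). Colocalisation was given as the bright detail similarity score, mean ± SD over cells.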

[22] = system: HuT78; assay: Phototoxicity against human HUT78 cells assessed as reduction in cell viability preincubated for 1 hr in dark before exposure to 1 J/cm2 irradiation after 48 hrs by MTT assay; assay type: functional, cell-based
Procedure, shortened: (§4)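 HUT-78 cells in RPMI 1640 with 10% FBS, 1% HEPES and 1% penicillin-streptomycin were plated at 7.5×10^4 per well and grown 24 h. Dye was added to final 5×10^-8 to 5×10^-7 M, then 1 h in the dark. Plates were kept dark or irradiated with a 633 ± 2 nm dye laser at ~3.2 mW cm^-2 to 0.5, 1.0 or 2.0 J cm^-2. Medium was replaced, 48 h at 37 °C, then MTT read at 570 nm. Triplicate runs; EC50/LD50 by sigmoidal variable-slope fit.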

[23] = Dark toxicity against human HUT78 cells assessed as reduction in cell viability preincubated for 1 hr in dark after 48 hrs by MTT assay; assay type: cell-based; settings: read-out: LD50; procedure, shortened: as §4
[24] = as §1, with “Phototoxicity human CD4 positive cells co-cultured with” for “Phototoxicity in”, “HUT78” for “HUT78 cells co-cultured with human PBMC”; assay type: cell-based; settings: read-out: Survival; procedure, shortened: as §2
[25] = as §1, with “Phototoxicity human CD8 positive cells co-cultured with” for “Phototoxicity in”, “HUT78” for “HUT78 cells co-cultured with human PBMC”; assay type: cell-based; settings: read-out: Survival; procedure, shortened: as §2
[26] = system: HuT78; assay: Phototoxicity against human HUT78 cells assessed as reduction in cell viability preincubated for 1 hr in dark at 5 x 10^-8M before exposure to 0.5 to 2 J/cm2 irradiation after 48 hrs by MTT assay; assay type: functional, cell-based; procedure, shortened: as §4

| SMILES | Activity [1] | Activity [2] | Activity [3] | Activity [4] | Activity [5] | Flu intensity [6] | Flu intensity [7] | viability at 0.075 µM [8] | viability at 18 h, 0.075 µM [9] | Activity [10] | Flu intensity [11] | Flu intensity [12] | logP [13] | Papp A→B at 0.5 h, 5 µM [14] | Papp A→B at 0.5 h, 5 µM [15] | Papp B→A at 0.5 h, 5 µM [16] | Papp B→A at 0.5 h, 5 µM [17] | Papp at 0.5 h, 5 µM [18] | Flu intensity [19] | Flu intensity [20] | further results |
| --- | --- | --- | --- | --- | --- | --- | --- | --- | --- | --- | --- | --- | --- | --- | --- | --- | --- | --- | --- | --- | --- |
| CN1CCC(C)(C)c2cc3c(cc21)[Se]c1cc2c(cc1=C3c1ccc(C(=S)N3CCCCC3)s1)C(C)(C)CC[N+]=2C.[Cl-] | 40.1% | 42.8% | 57.5% | 16.4% | 30.7% | 14500 a.u. | 5400 a.u. | 5.6% | 1.5% | 34.6% | 12100 a.u. | 3700 a.u. | 3.7 | 0.051 ×10⁻⁶ cm/s | 0.15 ×10⁻⁶ cm/s | 0.013 ×10⁻⁶ cm/s | 0.63 ×10⁻⁶ cm/s | < 0.1 ×10⁻⁶ cm/s | 13800 a.u. | 11700 a.u. |  |
| C[N+]1=c2cc3c(cc2C(C)(C)CC1)=C(c1ccc(C(=S)N2CCCCC2)s1)c1cc2c4c(c1[Se]3)CCCN4CCC2.[Cl-] | 36.8% | 37.7% | 51% | 22% | 32.9% | 43300 a.u. | 14100 a.u. | 0.7% | 0.4% | 28.2% | 33800 a.u. | 9500 a.u. | 3.78 | 0.046 ×10⁻⁶ cm/s | 0.044 ×10⁻⁶ cm/s | 0.032 ×10⁻⁶ cm/s | 0.88 ×10⁻⁶ cm/s | < 0.1 ×10⁻⁶ cm/s | 42000 a.u. | 36000 a.u. |  |
| CN1CCC(C)(C)c2cc3c(-c4ccc(C(=O)N5CCCCC5)s4)c4ccc(=[N+](C)C)cc-4[se]c3cc21.[Cl-] |  |  |  |  |  | 5390 a.u. | 900 a.u. |  |  |  | 3110 a.u. | 270 a.u. |  |  |  |  |  |  | 15300 a.u. | 5270 a.u. | Drug uptake [21]: Active |
| CN1CCC(C)(C)c2cc3c(-c4ccc(C(=S)N5CCCCC5)s4)c4ccc(=[N+](C)C)cc-4[se]c3cc21.[Cl-] |  |  |  |  |  | 45800 a.u. | 10500 a.u. |  |  |  | 32200 a.u. | 4800 a.u. |  |  |  |  |  |  | 39300 a.u. | 37600 a.u. | Drug uptake [21]: Active |
| S=C(c1ccc(C2=c3cc4c5c(c3[Se]c3c2cc2c6c3CCCN6CCC2)CCC[N+]=5CCC4)s1)N1CCCCC1.[Cl-] | 33.1% | 36.1% | 59.2% | 16.8% | 35.2% | 83300 a.u. | 25500 a.u. | 0% | 5.8% | 28.1% | 69000 a.u. | 16600 a.u. |  | 0.051 ×10⁻⁶ cm/s | 0.03 ×10⁻⁶ cm/s | 0.057 ×10⁻⁶ cm/s | 1.8 ×10⁻⁶ cm/s | < 0.1 ×10⁻⁶ cm/s | 81000 a.u. | 66000 a.u. | Activity [22]: Dose-dependent effect; EC50 ([22]; HuT78, light or radiation study): 35 nM; CC50 at 48 h [23]: 1080 nM; viability at 18 h, 0.075 µM [24]: 1.5%; viability at 18 h, 0.075 µM [25]: 11.3%; Activity [26]: Active; Drug uptake [21]: Active |
| CN1CCC(C)(C)c2cc3c(cc21)[Se]c1cc2c(cc1=C3c1ccc(C(=O)N3CCCCC3)s1)C(C)(C)CC[N+]=2C.[Cl-] | 51.3% | 53.3% | 76.2% | 33.5% | 58% | 10900 a.u. | 2500 a.u. | 2.4% | 7.2% | 43.1% | 7300 a.u. | 1100 a.u. | 3.42 | 0.051 ×10⁻⁶ cm/s | 0.18 ×10⁻⁶ cm/s | 0.4 ×10⁻⁶ cm/s | 6.5 ×10⁻⁶ cm/s | 0.2 ×10⁻⁶ cm/s | 9130 a.u. | 6240 a.u. | viability at 18 h, 0.075 µM [24]: 1.1%; viability at 18 h, 0.075 µM [25]: 42.4% |
| C[N+]1=c2cc3c(cc2C(C)(C)CC1)=C(c1ccc(C(=O)N2CCCCC2)s1)c1cc2c4c(c1[Se]3)CCCN4CCC2.[Cl-] | 52.7% | 54.1% | 79.6% | 37% | 58.6% | 33800 a.u. | 9300 a.u. | 1.24% | 4.8% | 47.1% | 25000 a.u. | 3900 a.u. | 3.51 | 0.018 ×10⁻⁶ cm/s | 0.14 ×10⁻⁶ cm/s | 0.28 ×10⁻⁶ cm/s | 6.6 ×10⁻⁶ cm/s | 0.1 ×10⁻⁶ cm/s | 33200 a.u. | 20000 a.u. | viability at 18 h, 0.075 µM [24]: 0.37%; viability at 18 h, 0.075 µM [25]: 24.5% |
